Experimental data published in ChEMBL document CHEMBL1268976, “Stereocontrolled facile synthesis and antimicrobial activity of oximes and oxime ethers of diversely substituted bispidines” (2010).
Values after ≈ are worked out from the molar mass of the structure shown.

Tests used:
Assay type in all cases: functional
Staphylococcus aureus = experiment: Antibacterial activity against Staphylococcus aureus by broth microdilution method
Method in brief: (§1)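 In vitro broth microdilution following the NCCLS standard for bacteria (M7-A5). The test panel was Bacillus subtilis, Staphylococcus aureus, Klebsiella pneumoniae and Pseudomonas aeruginosa.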

Cryptococcus neoformans = experiment: Antimicrobial activity against Cryptococcus neoformans by broth microdilution method
Method in brief: (§2)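 Fungal panel of Candida albicans, Candida parapsilosis, Aspergillus niger and Cryptococcus neoformans, tested in vitro by standard NCCLS broth microdilution. The yeast susceptibility reference cited is M27-A.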

Aspergillus niger = experiment: Antifungal activity against Aspergillus niger by broth microdilution method; method in brief: as §2
Bacillus subtilis = experiment: Antibacterial activity against Bacillus subtilis by broth microdilution method; method in brief: as §1
Candida parapsilosis = experiment: Antifungal activity against Candida parapsilosis by broth microdilution method; conditions: Lodderomyces parapsilosis; method in brief: as §2
Klebsiella pneumoniae = experiment: Antibacterial activity against Klebsiella pneumoniae by broth microdilution method; method in brief: as §1
Candida albicans = experiment: Antifungal activity against Candida albicans by broth microdilution method; method in brief: as §2
Pseudomonas aeruginosa = experiment: Antibacterial activity against Pseudomonas aeruginosa by broth microdilution method; method in brief: as §1

Row | Compound | MIC90 (Staphylococcus aureus) [µg/mL] | MIC90 (Cryptococcus neoformans) [µg/mL] | MIC90 (Aspergillus niger) [µg/mL] | MIC90 (Bacillus subtilis) [µg/mL] | MIC90 (Candida parapsilosis) [µg/mL] | MIC90 (Klebsiella pneumoniae) [µg/mL] | MIC90 (Candida albicans) [µg/mL] | MIC90 (Pseudomonas aeruginosa) [µg/mL]
1 | CON=C1C2C(c3ccc(OCc4ccccc4)cc3)NC(c3ccc(OCc4ccccc4)cc3)C1C(c1ccc(OCc3ccccc3)cc1)NC2c1ccc(OCc2ccccc2)cc1 (configuration not stated) | > 128 | > 128 | 64 (≈ 71.3 µM) | > 128 | > 128 | 64 (≈ 71.3 µM) | > 128 | > 128
2 | CON=C1C2C(c3ccc(OC)cc3)NC(c3ccc(OC)cc3)C1C(c1ccc(OC)cc1)NC2c1ccc(OC)cc1 (configuration not stated) | 32 (≈ 53.9 µM) | 16 (≈ 26.9 µM) | 16 (≈ 26.9 µM) | 64 (≈ 108 µM) | 128 (≈ 216 µM) | > 128 | > 128 | 16 (≈ 26.9 µM)
3 | CON=C1C2C(c3ccccc3Br)NC(c3ccccc3Br)C1C(c1ccccc1Br)NC2c1ccccc1Br (configuration not stated) | > 128 | > 128 | > 128 | > 128 | 64 (≈ 81.1 µM) | > 128 | > 128 | > 128
4 | CSc1ccc(C2NC(c3ccc(SC)cc3)C3C(=NO)C2C(c2ccc(SC)cc2)NC3c2ccc(SC)cc2)cc1 (configuration not stated) | > 128 | 32 (≈ 49.7 µM) | 16 (≈ 24.8 µM) | > 128 | 32 (≈ 49.7 µM) | 32 (≈ 49.7 µM) | 32 (≈ 49.7 µM) | 16 (≈ 24.8 µM)
5 | ON=C1C2C(c3ccc(Br)cc3)NC(c3ccc(Br)cc3)C1C(c1ccc(Br)cc1)NC2c1ccc(Br)cc1 (configuration not stated) | > 128 | > 128 | > 128 | 64 (≈ 82.6 µM) | 32 (≈ 41.3 µM) | 128 (≈ 165 µM) | > 128 | > 128
6 | CCOc1ccccc1C1NC(c2ccccc2OCC)C2C(=NO)C1C(c1ccccc1OCC)NC2c1ccccc1OCC (configuration not stated) | > 128 | 64 (≈ 101 µM) | 32 (≈ 50.3 µM) | > 128 | > 128 | 64 (≈ 101 µM) | > 128 | 32 (≈ 50.3 µM)
7 | COc1ccccc1C1NC(c2ccccc2OC)C2C(=NO)C1C(c1ccccc1OC)NC2c1ccccc1OC (configuration not stated) | > 128 | 32 (≈ 55.2 µM) | 16 (≈ 27.6 µM) | > 128 | 32 (≈ 55.2 µM) | 64 (≈ 110 µM) | > 128 | 16 (≈ 27.6 µM)
8 | CON=C1C2C(c3cccc(F)c3)NC(c3cccc(F)c3)C1C(c1cccc(F)c1)NC2c1cccc(F)c1 (configuration not stated) | > 128 | > 128 | 16 (≈ 29.3 µM) | > 128 | > 128 | 64 (≈ 117 µM) | 32 (≈ 58.7 µM) | 16 (≈ 29.3 µM)
9 | CC(C)c1ccc(C2NC(c3ccc(C(C)C)cc3)C3C(=NO)C2C(c2ccc(C(C)C)cc2)NC3c2ccc(C(C)C)cc2)cc1 (configuration not stated) | 128 (≈ 204 µM) | > 128 | > 128 | > 128 | 32 (≈ 51 µM) | 128 (≈ 204 µM) | > 128 | 16 (≈ 25.5 µM)
10 | ON=C1C2C(c3cccc(Br)c3)NC(c3cccc(Br)c3)C1C(c1cccc(Br)c1)NC2c1cccc(Br)c1 (configuration not stated) | > 128 | > 128 | > 128 | > 128 | > 128 | > 128 | > 128 | > 128
11 | ON=C1C2C(c3cccc(Cl)c3)NC(c3cccc(Cl)c3)C1C(c1cccc(Cl)c1)NC2c1cccc(Cl)c1 (configuration not stated) | > 128 | > 128 | 64 (≈ 107 µM) | > 128 | > 128 | > 128 | > 128 | 64 (≈ 107 µM)
12 | GENTAMICIN | 4 | – | – | 16 | – | 2 | – | 16
